Test results taken from ChEMBL document CHEMBL1139344, “Antagonists of the human A(2A) adenosine receptor. 4. Design, synthesis, and preclinical evaluation of 7-aryltriazolo[4,5-d]pyrimidines” (J Med Chem, 2009).
In brackets after ≈: the same amount, converted by molar mass. Values belong to the compound of their own block, whether it stands above or below them. Activity calls are given as the source filed them. The calls are words filed in the database; no cut-off is given here.

What was measured:
Homo sapiens [1] = species on record: Homo sapiens; experiment: Selectivity for human recombinant adenosine A2A receptor over human recombinant adenosine A3 receptor by cell-based assay
Rattus norvegicus [2] = experiment: Reversal of haloperidol-induced hypolocomotion in Sprague-Dawley rat assessed as time spent for locomotor activity at 30 mg/kg, po administered 120 mins prior and measured for 60 mins; type: functional, organism-based; set-up: dose 30 mg/kg
Liver microsomes = experiment: Metabolic stability in rat liver microsomes after 30 mins; type: ADME, Microsome; conditions: 0.5 h
In short: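 Turnover by rodent liver microsomes measured as percent turnover after 30 min.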

[3] = Aqueous solubility in phosphate buffered saline; type: physicochemical
Homo sapiens [4] = species on record: Homo sapiens; experiment: Selectivity for human recombinant adenosine A2A receptor over human recombinant adenosine A1 receptor by cell-based assay
Mus musculus [5] = experiment: Reversal of haloperidol-induced hypolocomotion in TO mouse assessed as time spent for locomotor activity at 30 mg/kg, po administered 15 mins prior and measured for 60 mins; type: functional, organism-based; set-up: dose 30 mg/kg
Adenosine receptor A2b = target: T1, Adenosine receptor A2b (Homo sapiens, UniProt P29275); experiment: Displacement of radioligand from human recombinant adenosine A2B receptor at 21 degC after 60 mins by cell-based microplate scintillation counting
T1 sequence (P29275 whole entry): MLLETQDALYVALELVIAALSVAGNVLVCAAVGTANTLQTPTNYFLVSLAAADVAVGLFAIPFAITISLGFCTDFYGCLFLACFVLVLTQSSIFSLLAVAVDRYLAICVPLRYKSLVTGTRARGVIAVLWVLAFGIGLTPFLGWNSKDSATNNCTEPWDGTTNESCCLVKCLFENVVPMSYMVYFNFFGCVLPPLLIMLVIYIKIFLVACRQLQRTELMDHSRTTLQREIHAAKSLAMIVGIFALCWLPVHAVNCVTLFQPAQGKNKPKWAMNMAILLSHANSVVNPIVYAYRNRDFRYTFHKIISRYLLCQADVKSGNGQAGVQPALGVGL

Adenosine receptor A1 = target: T2, Adenosine receptor A1 (Homo sapiens, UniProt P30542); experiment: Displacement of radioligand from human recombinant adenosine A1 receptor at 21 degC after 90 mins by cell-based microplate scintillation counting
T2 sequence (P30542 whole entry): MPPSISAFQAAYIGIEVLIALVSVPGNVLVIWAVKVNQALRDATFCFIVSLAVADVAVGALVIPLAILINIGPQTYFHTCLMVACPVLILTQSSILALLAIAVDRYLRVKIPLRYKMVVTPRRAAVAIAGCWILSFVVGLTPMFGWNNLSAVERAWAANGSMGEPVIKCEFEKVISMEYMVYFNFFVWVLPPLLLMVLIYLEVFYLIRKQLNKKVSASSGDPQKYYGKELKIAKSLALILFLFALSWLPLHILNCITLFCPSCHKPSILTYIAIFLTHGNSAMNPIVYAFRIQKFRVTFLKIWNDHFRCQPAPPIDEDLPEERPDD

Adenosine receptor A2a = Adenosine receptor A2a (Homo sapiens, UniProt P29274); experiment: Displacement of radioligand from human recombinant adenosine A2A receptor at 21 degC after 90 mins by cell-based microplate scintillation counting
Homo sapiens [6] = species on record: Homo sapiens; experiment: Selectivity for human recombinant adenosine A2A receptor over human recombinant adenosine A2B receptor by cell-based assay
Adenosine receptor A3 = target: T3, Adenosine receptor A3 (Homo sapiens, UniProt P0DMS8); experiment: Displacement of radioligand from human recombinant adenosine A3 receptor at 21 degC after 60 mins by cell-based microplate scintillation counting
T3 sequence (P0DMS8 whole entry): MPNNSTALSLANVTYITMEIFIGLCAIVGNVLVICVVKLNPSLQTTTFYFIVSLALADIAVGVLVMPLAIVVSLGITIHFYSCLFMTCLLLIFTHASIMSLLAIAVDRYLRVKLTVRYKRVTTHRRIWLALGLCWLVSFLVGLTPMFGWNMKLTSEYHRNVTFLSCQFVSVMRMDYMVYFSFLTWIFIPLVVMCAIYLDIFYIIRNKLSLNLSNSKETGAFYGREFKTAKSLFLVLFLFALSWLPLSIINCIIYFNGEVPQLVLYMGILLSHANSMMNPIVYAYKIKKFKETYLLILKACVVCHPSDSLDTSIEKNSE

Rattus norvegicus [7] = experiment: Reversal of haloperidol-induced hypolocomotion in po dosed Sprague-Dawley rat assessed as time spent for locomotor activity administered 15 mins prior to testing done for 60 mins; type: functional, organism-based
In short: (§1)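 Haloperidol (0.2 mg/kg ip) used to induce hypolocomotion; antagonist given orally over 0.01-10 mg/kg in mouse and rat; activity scored as time spent active during a 60 min session; p < 0.05 versus vehicle (+haloperidol) control; minimal effective dose taken as lowest active dose.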

Mus musculus [8] = experiment: Reversal of haloperidol-induced hypolocomotion in po dosed TO mouse assessed as time spent for locomotor activity administered 120 mins prior to testing done for 60 mins; type: functional, organism-based; in short: as §1
Rattus norvegicus [9] = experiment: Reversal of haloperidol-induced hypolocomotion in po dosed Sprague-Dawley rat assessed as minimal effective dose administered 120 mins prior to testing done for 60 mins; type: functional; conditions: read-out: MED; in short: as §1
Mus musculus [10] = experiment: Reversal of haloperidol-induced hypolocomotion in po dosed TO mouse assessed as minimal effective dose administered 15 mins prior to testing done for 60 mins; type: functional; conditions: read-out: MED; in short: as §1
[11] = Tmax in Sprague-Dawley rat at 2 mg/kg, iv; type: ADME, organism-based; set-up: dose 2 mg/kg, route intravenous; conditions: in vivo
[12] = Oral bioavailability in Sprague-Dawley rat; type: ADME, organism-based; conditions: in vivo
Brain = experiment: Drug uptake in Sprague-Dawley rat brain at 2 mg/kg, iv; type: ADME, organism-based; set-up: dose 2 mg/kg, route intravenous; conditions: in vivo
In short: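 Male Sprague-Dawley rats dosed intravenously at 2 mg kg^-1; brain uptake calculated as brain/plasma AUClast ratio.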

[13] = Apparent permeability across human Caco-2 cell membrane; type: ADME, cell-based; conditions: read-out: permeability
[14] = target: Voltage-gated inwardly rectifying potassium channel KCNH2 (Homo sapiens, UniProt Q12809); experiment: Binding affinity to human ERG at 30 uM by patch clamp technique
In short: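 hERG potassium channel examined by patch clamp at concentrations up to 30 µM, the maximal concentration reached in the protocol; response compared with vehicle alone.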

[15] = Half life in Sprague-Dawley rat at 2 mg/kg, iv; type: ADME, organism-based; set-up: dose 2 mg/kg, route intravenous; conditions: in vivo
Mus musculus [16] = experiment: Toxicity in mouse at 100 mg/kg administered for 4 days; type: organism-based; set-up: dose 100 mg/kg; conditions: in vivo, 96 h
Mus musculus [17] = experiment: Reversal of haloperidol-induced hypolocomotion in TO mouse assessed as time spent for locomotor activity at 0.3 mg/kg, po administered 15 mins prior to testing done for 60 mins; type: functional, organism-based; set-up: dose 0.3 mg/kg; in short: as §1
Rattus norvegicus [18] = experiment: Reversal of haloperidol-induced hypolocomotion in Sprague-Dawley rat assessed as time spent for locomotor activity at 1 mg/kg, po administered 120 mins prior to testing done for 60 mins; type: functional, organism-based; set-up: dose 1 mg/kg; in short: as §1
[19] = Solubility at neutral pH; type: physicochemical

Sequence of Adenosine receptor A2a (P29274 whole entry): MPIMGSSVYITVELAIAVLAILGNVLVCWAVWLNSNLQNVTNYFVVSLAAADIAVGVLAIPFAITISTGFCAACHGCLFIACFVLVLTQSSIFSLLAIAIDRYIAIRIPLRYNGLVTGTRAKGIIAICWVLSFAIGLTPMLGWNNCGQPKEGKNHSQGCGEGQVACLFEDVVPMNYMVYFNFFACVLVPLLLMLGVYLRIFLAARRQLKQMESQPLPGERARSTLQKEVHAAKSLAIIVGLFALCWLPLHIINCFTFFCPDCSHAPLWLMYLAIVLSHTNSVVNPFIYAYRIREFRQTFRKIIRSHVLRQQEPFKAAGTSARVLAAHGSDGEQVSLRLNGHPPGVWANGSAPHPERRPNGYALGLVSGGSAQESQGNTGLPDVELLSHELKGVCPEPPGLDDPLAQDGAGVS
Sequence of Voltage-gated inwardly rectifying potassium channel KCNH2 (Q12809 whole entry): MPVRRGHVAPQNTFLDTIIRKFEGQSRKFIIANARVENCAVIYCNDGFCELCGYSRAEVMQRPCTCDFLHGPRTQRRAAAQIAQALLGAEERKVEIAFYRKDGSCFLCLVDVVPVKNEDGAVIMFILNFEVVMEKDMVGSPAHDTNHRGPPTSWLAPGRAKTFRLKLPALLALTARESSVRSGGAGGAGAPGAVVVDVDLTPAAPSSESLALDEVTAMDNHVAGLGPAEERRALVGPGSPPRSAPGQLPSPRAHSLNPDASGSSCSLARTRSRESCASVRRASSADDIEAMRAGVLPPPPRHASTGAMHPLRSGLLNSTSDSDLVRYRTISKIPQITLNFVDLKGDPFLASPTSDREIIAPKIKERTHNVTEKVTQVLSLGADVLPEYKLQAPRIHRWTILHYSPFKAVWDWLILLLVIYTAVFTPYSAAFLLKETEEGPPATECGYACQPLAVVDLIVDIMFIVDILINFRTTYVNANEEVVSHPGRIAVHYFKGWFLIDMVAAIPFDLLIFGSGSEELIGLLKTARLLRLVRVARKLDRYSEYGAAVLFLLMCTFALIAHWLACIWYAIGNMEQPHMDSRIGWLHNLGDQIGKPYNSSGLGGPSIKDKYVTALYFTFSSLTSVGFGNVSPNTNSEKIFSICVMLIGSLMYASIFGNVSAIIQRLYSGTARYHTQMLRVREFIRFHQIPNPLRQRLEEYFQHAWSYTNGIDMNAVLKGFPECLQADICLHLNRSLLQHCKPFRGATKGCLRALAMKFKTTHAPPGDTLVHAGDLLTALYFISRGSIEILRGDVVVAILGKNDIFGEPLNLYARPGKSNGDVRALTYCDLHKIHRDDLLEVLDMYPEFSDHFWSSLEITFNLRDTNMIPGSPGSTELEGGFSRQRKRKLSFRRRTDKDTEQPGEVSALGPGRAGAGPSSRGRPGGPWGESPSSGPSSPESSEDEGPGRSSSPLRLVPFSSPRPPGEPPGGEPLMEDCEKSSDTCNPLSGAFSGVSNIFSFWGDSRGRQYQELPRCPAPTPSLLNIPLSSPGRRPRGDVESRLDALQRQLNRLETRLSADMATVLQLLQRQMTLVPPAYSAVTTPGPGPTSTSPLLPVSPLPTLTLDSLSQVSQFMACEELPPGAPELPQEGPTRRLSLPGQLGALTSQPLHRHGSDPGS

Structure (SMILES): CC(C)c1cc(Cn2nnc3c(-c4ccco4)nc(N)nc32)ccc1N
Activity (Rattus norvegicus [7]): inactive | Activity (Mus musculus [8]): inactive | Ki (Adenosine receptor A2b): 397 nM | Ki (Adenosine receptor A1): 50 nM | Ki (Adenosine receptor A2a): 1.5 nM | Ki (Adenosine receptor A3): 251 nM

Structure (SMILES): Nc1nc(-c2ccco2)c2nnn(Cc3ccsc3)c2n1
Activity (Rattus norvegicus [7]): inactive | Activity (Mus musculus [8]): inactive | Ki (Adenosine receptor A2b): 164 nM | Ki (Adenosine receptor A1): 78 nM | Ki (Adenosine receptor A2a): 1.9 nM | Ki (Adenosine receptor A3): 136 nM

Structure (SMILES): CCn1c(=O)c2c(nc(/C=C/c3ccc(OC)c(OC)c3)n2C)n(CC)c1=O
Activity (Mus musculus [17]): Active | Activity (Rattus norvegicus [18]): Active

Structure (SMILES): CS(=O)(=O)O.Cc1cc(Cn2nnc3c(-c4ccco4)nc(N)nc32)ccc1N
solubility [19]: 36 mg/mL

The next lines start with results.

Stability (Liver microsomes): Stable | solubility [3]: 30 µM (≈ 9.85 µg/mL) | Ki (Adenosine receptor A2b): 226 nM | Ki (Adenosine receptor A1): 118 nM | Ki (Adenosine receptor A2a): 2 nM | Ki (Adenosine receptor A3): 1180 nM
Structure (SMILES): Nc1nc(-c2ccco2)c2nnn(Cc3ccc(F)cc3F)c2n1
fold change (FC) (Homo sapiens [1]): > 50 | Activity (Rattus norvegicus [2]): inactive | fold change (FC) (Homo sapiens [4]): > 50 | Activity (Mus musculus [5]): inactive | fold change (FC) (Homo sapiens [6]): > 50

Ki (Adenosine receptor A2b): 123 nM | Ki (Adenosine receptor A1): 63 nM | Ki (Adenosine receptor A3): 302 nM
Structure (SMILES): Nc1nc(-c2ccco2)c2nnn(Cc3ccccc3N)c2n1
minimal effective dose (Rattus norvegicus [9]): 10 mg/kg | minimal effective dose (Mus musculus [10]): 10 mg/kg

Tmax [11]: 0.5 h | bioavailability [12]: 35% | Drug uptake (Brain): 57% | Papp [13]: 11 ×10⁻⁶ cm/s | half-life [15]: 2 h
Structure (SMILES): Cc1cc(Cn2nnc3c(-c4ccco4)nc(N)nc32)ccc1N [VIPADENANT]
Activity [14]: Not Active | Activity (Mus musculus [16]): Non-toxic

Ki (Adenosine receptor A2b): 88 nM | Ki (Adenosine receptor A1): 117 nM | Ki (Adenosine receptor A2a): 2.3 nM | Ki (Adenosine receptor A3): 123 nM
Structure (SMILES): Nc1nc(-c2ccco2)c2nnn(Cc3cccs3)c2n1
minimal effective dose (Rattus norvegicus [9]): 30 mg/kg | minimal effective dose (Mus musculus [10]): 30 mg/kg

Ki (Adenosine receptor A2b): 225 nM | Ki (Adenosine receptor A1): 931 nM | Ki (Adenosine receptor A2a): 14.5 nM | Ki (Adenosine receptor A3): 1020 nM
Structure (SMILES): Nc1nc(-c2ccco2)c2nnn(Cc3cccnc3)c2n1
Activity (Rattus norvegicus [7]): inactive | Activity (Mus musculus [8]): inactive
